Reference: ChEMBL document CHEMBL3259728, “Design, synthesis and biological evaluation of some novel substituted quinazolines as antitumor agents” (2014)

What was measured:
Assay type in all cases: functional
[1] = system: MDA-MB-435; assay: Growth inhibition of human MDA-MB-435 cells at 10 uM after 48 hrs by SRB assay; conditions: MDA-MB-435, 48 h, read-out: GI
Outline: (§1)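 NCI-60 primary one-dose screen run at the US NCI, with human tumour lines from nine cancer types. Compound added once at 10^-5 M, followed by 48 h incubation. End point was sulforhodamine B protein staining read spectrophotometrically. Result given as percent growth of treated cells against untreated controls, reported as % growth inhibition.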

[2] = system: CCRF-CEM; assay: Growth inhibition of human CCRF-CEM cells assessed as cell growth at 10^-8 M after 48 hrs by SRB assay; conditions: read-out: Activity
Outline: (§2)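 Five-dose NCI panel protocol. Each dose (10^-4 to 10^-8 M, 10-fold steps) was given as 48 h continuous exposure, and protein was measured by SRB staining. Percentage growth at each level is [(Ti−Tz)/(C−Tz)]×100, where Tz is time-zero absorbance and C is untreated control.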

[3] = system: HL-60(TB); assay: Growth inhibition of human HL-60(TB) cells at 10 uM after 48 hrs by SRB assay; conditions: HL-60, 48 h, read-out: GI
Outline: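 NCI 60-cell-line primary screen: compound added at single concentration 10^-5 M, cultures incubated 48 h; end point by sulforhodamine B protein staining read spectrophotometrically; result given as growth percentage of treated versus untreated control cells, reported as % growth inhibition.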

[4] = system: SK-OV-3; assay: Growth inhibition of human SKOV3 cells at 10 uM after 48 hrs by SRB assay; conditions: SK-OV-3, 48 h, read-out: GI; outline: as §1
[5] = system: MCF7; assay: Growth inhibition of human MCF7 cells at 10 uM after 48 hrs by SRB assay; conditions: MCF7, 48 h, read-out: GI; outline: as §1
[6] = system: M14; assay: Growth inhibition of human M14 cells at 10 uM after 48 hrs by SRB assay; conditions: M14, 48 h, read-out: GI; outline: as §1
[7] = system: SK-MEL-28; assay: Growth inhibition of human SK-MEL-28 cells at 10 uM after 48 hrs by SRB assay; conditions: SK-MEL-28, 48 h, read-out: GI; outline: as §1
[8] = system: MDA-MB-468; assay: Growth inhibition of human MDA-MB-468 cells assessed as cell growth at 10^-8 M after 48 hrs by SRB assay; conditions: MDA-MB-468, 48 h, read-out: Activity
[9] = Growth inhibition of human UO31 cells at 10 uM after 48 hrs by SRB assay; conditions: UO-31, 48 h, read-out: GI; outline: as §1
[10] = system: HOP-62; assay: Growth inhibition of human HOP62 cells at 10 uM after 48 hrs by SRB assay; conditions: HOP-62, 48 h, read-out: GI; outline: as §1
[11] = system: KM12; assay: Growth inhibition of human KM12 cells at 10 uM after 48 hrs by SRB assay; conditions: KM12, 48 h, read-out: GI; outline: as §1
[12] = system: MCF7; assay: Growth inhibition of human MCF7 cells assessed as cell growth at 10^-5 M after 48 hrs by SRB assay; conditions: MCF7, 48 h, read-out: Activity
[13] = system: SK-MEL-5; assay: Cytotoxicity against human SK-MEL-5 cells after 48 hrs by SRB assay; conditions: SK-MEL-5, 48 h
Outline: (§3)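 NCI 60-cell-line panel of human tumour lines from nine cancer types. Continuous 48 h exposure at five 10-fold dilutions from 10^-4 to 10^-8 M, with 5-FU as positive control. SRB protein stain read spectrophotometrically at time zero, untreated control and each concentration. GI50, TGI and LC50 were derived from the [(Ti−Tz)/(C−Tz)]×100 growth relations, and out-of-range values are given as > or < the tested limits.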

[14] = system: ACHN; assay: Growth inhibition of human ACHN cells at 10 uM after 48 hrs by SRB assay; conditions: read-out: GI
Outline: (§4)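 NCI primary one-dose screen. A single concentration of 10^-5 M was added to the cell culture, followed by 48 h incubation and an SRB protein-dye endpoint read spectrophotometrically. Results are growth percentage relative to untreated control cells, reported as % growth inhibition.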

[15] = system: CAKI-1; assay: Growth inhibition of human CAKI-1 cells at 10 uM after 48 hrs by SRB assay; conditions: CAKI-1, 48 h, read-out: GI; outline: as §4
[16] = Growth inhibition of human OVCAR5 cells at 10 uM after 48 hrs by SRB assay; conditions: OVCAR-5, 48 h, read-out: GI; outline: as §1
[17] = Growth inhibition of human Hs578T cells at 10 uM after 48 hrs by SRB assay; conditions: Hs-578T, read-out: GI; outline: as §1
[18] = system: CAKI-1; assay: Growth inhibition of human CAKI-1 cells assessed as cell growth at 10^-8 M after 48 hrs by SRB assay; conditions: CAKI-1, 48 h, read-out: Activity; outline: as §2
[19] = system: SW-620; assay: Growth inhibition of human SW620 cells at 10 uM after 48 hrs by SRB assay; conditions: SW-620, 48 h, read-out: GI; outline: as §1
[20] = Growth inhibition of human OVCAR3 cells at 10 uM after 48 hrs by SRB assay; conditions: OVCAR-3, 48 h, read-out: GI; outline: as §1
[21] = system: A498; assay: Growth inhibition of human A498 cells at 10 uM after 48 hrs by SRB assay; conditions: A498, 48 h, read-out: GI; outline: as §4
[22] = system: CCRF-CEM; assay: Growth inhibition of human CCRF-CEM cells at 10 uM after 48 hrs by SRB assay; conditions: read-out: GI; outline: as §4
[23] = system: NCI-H23; assay: Growth inhibition of human NCI-H23 cells at 10 uM after 48 hrs by SRB assay; conditions: NCI-H23, 48 h, read-out: GI; outline: as §1
[24] = system: A549; assay: Growth inhibition of human A549 cells at 10 uM after 48 hrs by SRB assay; conditions: A549, 48 h, read-out: GI; outline: as §4
[25] = system: MDA-MB-231; assay: Growth inhibition of human MDA-MB-231 cells assessed as cell growth at 10^-6 M after 48 hrs by SRB assay; conditions: MDA-MB-231, 48 h, read-out: Activity
[26] = Growth inhibition of human EKVX cells at 10 uM after 48 hrs by SRB assay; conditions: read-out: GI; outline: as §1
[27] = system: SF-268; assay: Cytotoxicity against human SF268 cells after 48 hrs by SRB assay; conditions: SF-268, 48 h; outline: as §3
[28] = system: HOP-62; assay: Growth inhibition of human HOP62 cells assessed as cell growth at 10^-4 M after 48 hrs by SRB assay; conditions: HOP-62, 48 h, read-out: Activity
[29] = system: NCI-H460; assay: Growth inhibition of human NCI-H460 cells assessed as cell growth at 10^-6 M after 48 hrs by SRB assay; conditions: NCI-H460, 48 h, read-out: Activity
[30] = read-out: LC50 (the source's name)
[31] = read-out: pLC50 (the source's name) (converted)

## Cc1ccc(-c2nc3ccc(Cl)cc3c(=O)n2/N=C/c2ccccc2)cc1
[1]
  inhibition of growth at 10 µM: 34%
[2]
  growth at 0.01 µM: 98%
[3]
  inhibition of growth at 10 µM: 26%
[4]
  inhibition of growth at 10 µM: 64%
[5]
  inhibition of growth at 10 µM: 20%
[6]
  inhibition of growth at 10 µM: 29%
[7]
  inhibition of growth at 10 µM: < 10%
[8]
  growth at 0.01 µM: 91%
[9]
  inhibition of growth at 10 µM: 33%
[10]
  inhibition of growth at 10 µM: 98%
[11]
  inhibition of growth at 10 µM: 18%
[12]
  growth at 10 µM: 59%
[13]; read-out: GI50
  GI50: 20 µM
[13]; [30]
  CC50: > 100 µM
[13]; read-out: TGI
  TGI: > 100 µM
[13]; read-out: pGI50 (converted)
  GI50: 20 µM
[13]; [31]
  CC50: > 100 µM
[13]; read-out: pTGI
  TGI: > 100 µM
[14]
  inhibition of growth at 10 µM: 74%
[15]
  inhibition of growth at 10 µM: 40%
[16]
  inhibition of growth at 10 µM: 18%
[17]
  inhibition of growth at 10 µM: 44%
[18]
  growth at 0.01 µM: 89%
[19]
  inhibition of growth at 10 µM: 23%
[20]
  inhibition of growth at 10 µM: 42%
[21]
  inhibition of growth at 10 µM: 16%
[22]
  inhibition of growth at 10 µM: < 10%
[23]
  inhibition of growth at 10 µM: 11%
[24]
  inhibition of growth at 10 µM: 87%
[25]
  growth at 1 µM: 78%
[26]
  inhibition of growth at 10 µM: 40%
[27]; read-out: GI50
  GI50: 9.98 µM
[27]; [30]
  CC50: > 100 µM
[27]; read-out: TGI
  TGI: > 100 µM
[27]; read-out: pGI50 (converted)
  GI50: 10 µM
[27]; [31]
  CC50: > 100 µM
[27]; read-out: pTGI
  TGI: > 100 µM
[28]
  growth at 100 µM: -64%
[29]
  growth at 1 µM: 85%
